Source: PubChem BioAssay
Most compounds without a hit are left out; they make up all but 2.7% or so of the library.
BB579 growth dn: chemicals that inhibit yeast BB579 growth in restrictive medium (lifespan-shortening candidates); S. cerevisiae BB579 growth, OD615, 48 h; 0.51% of 140,000 active; inhibition, % at 10 µM; AID 804;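 active means inhibition above a set limit, 3 SD over the mean compound inhibition, cut at about 44% in these data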
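Assay system: S. cerevisiae DeaD strain BB579 yeast. Medium: CSMM-D restrictive synthetic medium containing dextrose (glucose). Times: 4 h cell preincubation, 48 h compound exposure, 30 °C humidified. Signal: OD615 turbidity measurement. Benchmarks: positive control amphotericin B 10 µg/mL.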
RAM network inh: yeast RAM network inhibition; S. cerevisiae dse1pr::URA3 reporter, 5-FOA growth OD615, 2 d; analog-sensitive cbk1-as2 kinase mutant strain; inhibition, % at 50 µM; 1.8% of 190,000 active; AID 868;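 active means inhibition above a set limit, 3 SD over mean compound inhibition, cut at about 8.4% in these data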;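 further: 0% = DMSO-only wells with no growth and 100% = 10 µM 1-NA-PP1 full growth; inhibition rescues growth on 5-FOA so higher OD means more RAM inhibition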
Yeast lifespan up: yeast lifespan extension | S. cerevisiae growth with nicotinamide, OD615; deaD strain in restrictive glucose medium | inhibition of the nicotinamide effect, % at 10 µM | 0.68% of 130,000 active | AID 775;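 active means inhibition above a set limit, placed 3 SD over the median of all compounds, cut at about 26% in these data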;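 further: 0% = nicotinamide-treated wells and 100% = cells grown without nicotinamide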
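assay system = DeaD-strain S. cerevisiae | buffer or medium = restrictive glucose medium | reagent = 1.5 mM nicotinamide | compound = 10 µM single point, 0.25% DMSO | incubation = 48 h compound exposure at 30 °C, humidified | signal = OD615 measurement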
SDO1 yeast rescue: compounds rescuing growth of sdo1-depleted yeast, bone marrow failure model; S. cerevisiae sdo1-depleted JHY4D growth rescue, OD600 30 h; stronger effect = higher value; pdr5 snq2 efflux-pump mutant strain; z-score at 10 µM; 0.21% of 140,000 active; AID 817;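 active means z-score above 3 at both the 24 hr and the 30 hr optical density reads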;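 further: z-score against mean and SD of all compound wells on the same plate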
* marks the source's active call; other numbers are inactive results; . = not tested or not shown; [ ] = dose if it differs, or a comment.

SMILES | BB579 growth dn | RAM network inh | Yeast lifespan up | SDO1 yeast rescue
OCCSc1nc(N2CCOCC2)nc(N2CCOCC2)n1 | . | 2 | . | .
COc1ccc(CNC(=O)COC(=O)CCCOc2ccc(Cl)cc2Cl)cc1 | -15 | 9.6* | -3 | -0.02
O=c1c2ccccc2nc(-c2ccc(Cl)c(Cl)c2)n1O | -17 | 0 | 76* | 1.2
COc1ccc(C/C(C)=N/NC(=O)C2COc3ccccc3O2)cc1 (stereo not given) | . | 2 | . | .
O=C(NCc1ccccc1Cl)C1CCN(C(=O)c2sccc2-n2cccc2)CC1 | -29 | 8.9* | -1 | 0.39
COc1ccc(S(=O)(=O)Nc2ccc(S(=O)(=O)Nc3ccc(F)cc3)cc2)cc1C | -8 | 9.6* | . | 1.2
CC(C)OC(=O)n1c(=S)oc2ccccc21 | 42 | -2 | -8 | 0.11
COc1ccc(/C=C/C2=CC(C)(C)NC(=S)N2)cc1 | . | -2 | . | .
NS(=O)(=O)c1ccc(Oc2ccc(S(N)(=O)=O)cc2)cc1 | . | 1 | . | .
CCCCCCCCCCCCCCCC[n+]1ccc(C(N)=O)cc1 | 100* | -1 | -13 | -1.4
Cc1nn(C(=O)c2ccco2)c(C)c1Sc1ccc(Br)cc1 | -39 | 8.8* | -10 | -0.8
CCOC(=O)/C(=C\c1cccnc1)C(=O)c1cc(C(C)=O)c(Nc2ccccc2)s1 | -52 | 2 | 33* | -3.1
O=C(Nc1nnc(-c2ccccc2Cl)o1)c1cccnc1 | -19 | 0 | 34* | 2.9
O=C(NCC1CCCO1)C1CCN(C2CCN(C3CCCCCC3)CC2)CC1 (stereo not given) | . | -1 | . | .
C=CCN1C(=O)C(Cc2ccc(Br)cc2)S/C1=N\N=C\c1ccco1 (stereo not given) | -68 | 10.0* | 7 | -0.66
Cc1ccccc1Oc1cc(-n2ncc(Cl)c(Cl)c2=O)ncn1 | -31 | 1 | 46* | -0.56
O=C(Nc1nnc(-c2ccco2)o1)C1CC1 | . | 3 | . | .
O=C(NCCc1ccccn1)c1cc(-c2cccc3ccccc23)nc2ccccc12 | -38 | 3 | 28* | -1.1
CN(C)S(=O)(=O)c1ccc(C(=O)OCC(=O)Nc2ccccc2OC(F)F)cc1 | -14 | 2 | -7 | -0.37
CCOC(=O)c1sc(NC(=O)CN(CC)CC)c(C(=O)OCC)c1C | -3 | 1 | 28* | -0.14
O=C(OCC(=O)c1ccccc1Br)c1ccncc1 | . | 1 | . | .
CCCCOc1ccc(S(=O)(=O)NNC(=O)c2cc3ccccc3o2)cc1 | -24 | 10* | 2 | -1.9
C/C(=N/NC(=O)CCCOc1ccc(Cl)cc1Cl)c1ccc(C)o1 | -25 | 2 | -1 | -0.16
CCOc1ccc2nc(SCc3ccc(CC(=O)O)cc3)c(C#N)cc2c1 | . | 9.5* | . | .
CCCCCCCCCCCCCCCC[n+]1ccc(/C=N/O)cc1 | 100* | 2 | -13 | -1.5
SMILES | BB579 growth dn | RAM network inh | Yeast lifespan up | SDO1 yeast rescue
NC(=O)N/N=C\c1cc(Br)ccc1O | -50 | 1 | 18 | -0.57
COc1ccc(CN(C#N)c2nc(SC)nc(N(C)C)n2)cc1 | -31 | 11* | -7 | -2.4
CCS(=O)(=O)c1ccc2oc(SCC(=O)NCCc3ccc(F)cc3)nc2c1 | . | 1 | . | .
O=C(c1ccc(Cl)nc1)N1CCc2ccccc2C1 | -45 | 1 | -14 | 1.2
CCOC(=O)c1cc(C#N)c(SCc2ccc(C#N)cc2)nc1C | -14 | 10* | -10 | 0.14[10.1 µM]
CC12CN3CC(C)(CN(C1)C3c1ccc(Br)cc1O)C2 (stereo not given) | -44 | 1 | 33* | -0.52
Cc1ccc2cc(C#N)c(SCC(=O)N3CCCc4ccccc43)nc2c1 | 4 | 2 | 3 | -0.95
Cc1ccc(C(=O)c2cc([N+](=O)[O-])ccc2N2CCCCC2)cc1C | -3 | 10.0* | -3 | -0.61
Cc1ccc(S(=O)(=O)Nc2ccccc2/C=N/c2nc3ccccc3n2C)cc1 | -35 | 0 | 31* | -1.1
O=C(CSc1nc2cc(Cl)ccc2s1)NCc1ccc2c(c1)OCO2 | 7 | 10* | 7 | -0.89
Cc1ccccc1CN(CC1CCC(C(=O)O)CC1)C(=S)Nc1ccccc1F (stereo not given) | . | 2 | . | .
CC(=O)c1ccc(NC(=O)C2C3C=CC(C3=C(c3ccccc3)c3ccccc3)C2C(=O)O)cc1 (stereo not given) | . | 10* | . | .
CCOc1ccc(S(=O)(=O)NCCCN2CCCC2=O)cc1 | . | -1 | . | .
COc1ccc(-c2cc(C)nc(SCC(=O)c3cccc([N+](=O)[O-])c3)n2)cc1 | -31 | 4 | -11 | -0.08
CCCCc1ccc(NS(=O)(=O)c2cccs2)cc1 | 58* | -1 | -22 | -2.8
CC1CCc2c(sc3nc(CN4CCOCC4)nc(Sc4ccccc4)c23)C1 (stereo not given) | 46* | -1 | -7 | -1.2
CCOC(=O)CS(=O)(=O)c1nc(-c2ccccc2)cc(C(F)(F)F)n1 | -45 | -2 | . | -1.5
CC(=O)c1cccc(S(=O)(=O)N2CCCC(c3nc(-c4ccc(C)o4)no3)C2)c1 (stereo not given) | -51 | 9.3* | -5 | -0.71
O=C(NC(=S)N1CCc2ccccc21)c1ccc(Br)o1 | . | -1 | . | .
O=C(Cn1nnc2ccccc2c1=O)Nc1cccc(S(=O)(=O)N2CCOCC2)c1 | . | 2 | . | .
c1ccc(-c2ccc(-n3ccnc3)cc2)cc1 | -33 | 3 | -14 | -0.91
COCCCNc1nc2nonc2nc1N1CCC(C(C)N2CCOCC2)CC1 (stereo not given) | . | 3 | . | .
COc1ccc(CCNC(=O)CCSc2nc(-c3ccco3)cc(C(F)(F)F)n2)cc1OC | 6 | 0 | -22 | -1.3
C#CCSc1nc(Cc2ccc(Cl)cc2)nc2ccccc12 | -43 | 8.6* | 1 | -1.1
COc1ccc(C(=O)NCc2ccc3c(c2)OCO3)cc1S(=O)(=O)N(C)Cc1ccccc1 | -35 | 9.6* | 3 | -0.69
SMILES | BB579 growth dn | RAM network inh | Yeast lifespan up | SDO1 yeast rescue
COc1ccc(CCC(=O)Nc2c(C)n(C)n(-c3ccccc3)c2=O)cc1 | . | 0 | . | .
CN(c1ccccc1)S(=O)(=O)c1cccc(C(=O)OCC(=O)NCc2ccc3c(c2)OCO3)c1 | -34 | 10* | 5 | 0.04
CC1CCN(c2ccc(NC(=O)c3ccccc3[N+](=O)[O-])cc2)CC1 | . | 0 | . | .
CCCCCCCCC(=O)NNC(=O)c1c(O)c2ccccc2n(CCC)c1=O | . | 8.8* | . | .
COc1ccc(/C=C2\CCCC3C2=NN(C(=O)CSc2ncn[nH]2)C3c2ccc(OC)cc2)cc1 (stereo not given) | -28 | 8.4* | -1 | -0.83
Cc1cccc(OC(=O)n2c(=S)oc3cc(Cl)ccc32)c1 | -10 | -2 | 64* | -0.67
COc1ccccc1OCCOc1ccc(C(=O)c2ccccc2)cc1 | -11 | 10.0* | -6 | 0.17
CC(=O)C1=C(C)NC(=O)CC1c1ccc(F)cc1 (stereo not given) | . | 0 | . | .
COC(=O)CCS(=O)(=O)c1nc(-c2ccccc2)cc(C(F)(F)F)n1 | -8 | -1 | 77* | -0.32
O=C1OC(c2ccc(Br)cc2)=N/C1=C\c1ccco1 | . | 2 | . | .
Cc1cccc(Cc2cnc(NC(=O)c3ccc(C)o3)s2)c1 | -20 | 8.8* | -21 | -1.9
